Assay results taken from ChEMBL document CHEMBL1133874, “Synthesis of N(1)-substituted analogues of (2R,4R)-4-amino-pyrrolidine-2,4-dicarboxylic acid as agonists, partial agonists, and antagonists of group II metabotropic glutamate receptors” (Bioorg Med Chem Lett, 2001).

Tests used:
Assay type in all cases: functional; call rule not given here
[1] = target: T1, Metabotropic glutamate receptor 6 (Rattus norvegicus, UniProt P35349); assay: Effective concentration for agonistic activity at Metabotropic glutamate receptor 6; Not active
[2] = target: T2, Metabotropic glutamate receptor 3 (Rattus norvegicus, UniProt P31422); assay: Inhibitory concentration required for antagonistic activity at Metabotropic glutamate receptor 3
[3] = target: T3, Metabotropic glutamate receptor 2 (Rattus norvegicus, UniProt P31421); assay: Inhibitory concentration required for antagonistic activity at Metabotropic glutamate receptor 2
Outline: (§1)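 Antagonism at mGluR2 stably expressed in CHO cells, tested against 2 μM glutamate and read as forskolin-induced cAMP formation. Dose-response curves; means ± SEM from at least three experiments run in triplicate.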

[4] = target: T3, Metabotropic glutamate receptor 2; assay: Effective concentration required for agonistic activity at Metabotropic glutamate receptor 2
[5] = target: T2, Metabotropic glutamate receptor 3; assay: Effective concentration required for agonistic activity at Metabotropic glutamate receptor 3
Outline: (§2)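 Agonist activity at mGluR3, stably expressed in CHO cells together with a chimeric construct. Dose-response curves; means ± SEM from at least three experiments run in triplicate.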

[6] = target: T2, Metabotropic glutamate receptor 3; assay: Inhibitory concentration required for antagonistic activity at Metabotropic glutamate receptor 3; Not active
[7] = target: T2, Metabotropic glutamate receptor 3; assay: Effective concentration required for agonistic activity at Metabotropic glutamate receptor 3; Not active; outline: as §2
[8] = target: T1, Metabotropic glutamate receptor 6; assay: Effective concentration required for agonistic activity at Metabotropic glutamate receptor 6
[9] = target: T3, Metabotropic glutamate receptor 2; assay: Effective concentration required for partial agonistic activity at Metabotropic glutamate receptor 2; Partial agonist
[10] = target: T1, Metabotropic glutamate receptor 6; assay: Effective concentration required for partial agonistic activity at Metabotropic glutamate receptor 6; Partial agonist
[11] = target: T2, Metabotropic glutamate receptor 3; assay: Effective concentration required for partial agonistic activity at Metabotropic glutamate receptor 3; Partial agonist; outline: as §2
[12] = target: T3, Metabotropic glutamate receptor 2; assay: Inhibitory concentration required for antagonistic activity at Metabotropic glutamate receptor 2; Not active; outline: as §1
[13] = target: T3, Metabotropic glutamate receptor 2; assay: Effective concentration required for agonistic activity at Metabotropic glutamate receptor 2; Not active

T1 sequence (P35349 whole entry): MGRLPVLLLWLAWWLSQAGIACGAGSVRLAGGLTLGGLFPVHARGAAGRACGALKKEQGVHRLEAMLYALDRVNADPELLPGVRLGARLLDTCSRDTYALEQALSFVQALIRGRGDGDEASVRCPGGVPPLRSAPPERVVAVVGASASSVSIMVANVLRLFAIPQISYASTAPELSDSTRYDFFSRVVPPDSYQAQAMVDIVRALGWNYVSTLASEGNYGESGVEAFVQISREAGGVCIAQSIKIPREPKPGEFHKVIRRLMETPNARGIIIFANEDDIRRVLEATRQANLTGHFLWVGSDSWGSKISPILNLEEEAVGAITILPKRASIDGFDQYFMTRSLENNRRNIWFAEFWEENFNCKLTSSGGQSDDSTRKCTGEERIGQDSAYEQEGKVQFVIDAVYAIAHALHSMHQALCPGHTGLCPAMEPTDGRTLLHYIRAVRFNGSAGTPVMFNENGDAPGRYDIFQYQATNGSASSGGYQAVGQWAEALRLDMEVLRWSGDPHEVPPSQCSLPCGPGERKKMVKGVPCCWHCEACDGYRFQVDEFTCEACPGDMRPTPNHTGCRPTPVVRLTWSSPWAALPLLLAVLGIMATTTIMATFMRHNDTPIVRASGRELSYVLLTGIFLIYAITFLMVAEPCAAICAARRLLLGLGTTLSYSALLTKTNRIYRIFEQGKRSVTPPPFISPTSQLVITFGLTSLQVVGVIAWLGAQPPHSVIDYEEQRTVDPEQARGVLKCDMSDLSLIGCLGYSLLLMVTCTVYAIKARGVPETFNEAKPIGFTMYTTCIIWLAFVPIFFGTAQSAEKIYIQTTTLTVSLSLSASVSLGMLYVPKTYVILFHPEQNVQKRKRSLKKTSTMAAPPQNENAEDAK
T2 sequence (P31422 whole entry): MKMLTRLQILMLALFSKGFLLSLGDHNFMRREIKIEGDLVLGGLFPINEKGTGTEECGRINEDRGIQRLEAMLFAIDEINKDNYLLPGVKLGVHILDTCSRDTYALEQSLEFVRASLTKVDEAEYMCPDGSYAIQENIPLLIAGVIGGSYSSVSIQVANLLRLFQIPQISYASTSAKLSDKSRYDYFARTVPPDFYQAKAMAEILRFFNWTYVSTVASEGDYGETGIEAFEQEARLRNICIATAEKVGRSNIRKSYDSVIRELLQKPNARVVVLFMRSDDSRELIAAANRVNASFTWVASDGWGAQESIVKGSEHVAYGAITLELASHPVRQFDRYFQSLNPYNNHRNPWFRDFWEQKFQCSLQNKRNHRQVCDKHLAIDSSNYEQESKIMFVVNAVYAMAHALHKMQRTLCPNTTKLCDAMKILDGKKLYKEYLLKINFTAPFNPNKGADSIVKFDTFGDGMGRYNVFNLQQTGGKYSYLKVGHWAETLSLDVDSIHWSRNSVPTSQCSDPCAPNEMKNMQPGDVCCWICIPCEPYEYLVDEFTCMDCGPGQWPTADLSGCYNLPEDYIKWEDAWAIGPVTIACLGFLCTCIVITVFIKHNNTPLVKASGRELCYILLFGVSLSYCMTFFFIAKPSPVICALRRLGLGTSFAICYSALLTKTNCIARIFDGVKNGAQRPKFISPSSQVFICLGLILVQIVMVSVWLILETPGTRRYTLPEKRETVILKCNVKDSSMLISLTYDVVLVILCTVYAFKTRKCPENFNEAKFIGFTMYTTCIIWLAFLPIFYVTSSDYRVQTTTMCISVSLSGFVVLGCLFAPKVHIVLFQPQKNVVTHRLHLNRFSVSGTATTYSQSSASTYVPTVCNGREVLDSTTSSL
T3 sequence (P31421 whole entry): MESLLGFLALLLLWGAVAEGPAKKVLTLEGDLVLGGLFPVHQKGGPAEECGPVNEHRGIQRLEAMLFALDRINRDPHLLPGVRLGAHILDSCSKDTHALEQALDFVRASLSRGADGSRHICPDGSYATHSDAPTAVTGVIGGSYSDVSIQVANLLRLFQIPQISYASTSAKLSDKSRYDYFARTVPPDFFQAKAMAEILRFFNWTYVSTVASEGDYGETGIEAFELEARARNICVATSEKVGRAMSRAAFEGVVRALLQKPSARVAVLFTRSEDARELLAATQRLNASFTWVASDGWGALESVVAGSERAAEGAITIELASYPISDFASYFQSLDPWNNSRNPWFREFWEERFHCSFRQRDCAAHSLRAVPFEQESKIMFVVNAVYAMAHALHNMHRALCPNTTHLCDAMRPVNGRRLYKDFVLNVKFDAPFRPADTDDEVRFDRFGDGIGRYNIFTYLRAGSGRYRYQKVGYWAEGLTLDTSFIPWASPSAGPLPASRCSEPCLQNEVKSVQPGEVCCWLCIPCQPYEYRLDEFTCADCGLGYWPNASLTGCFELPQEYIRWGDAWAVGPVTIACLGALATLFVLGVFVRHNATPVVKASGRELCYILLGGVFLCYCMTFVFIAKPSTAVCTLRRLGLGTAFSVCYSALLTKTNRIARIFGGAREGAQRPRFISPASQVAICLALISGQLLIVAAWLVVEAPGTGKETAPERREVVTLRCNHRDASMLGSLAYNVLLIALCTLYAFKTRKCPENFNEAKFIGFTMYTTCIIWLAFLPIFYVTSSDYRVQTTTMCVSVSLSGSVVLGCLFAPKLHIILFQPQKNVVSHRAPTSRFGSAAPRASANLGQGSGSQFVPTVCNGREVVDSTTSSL

Row | EC50 [1] | IC50 [2] [µM] | EC50 [4] [µM] | IC50 [6] | EC50 [7] | EC50 [8] [µM] | SMILES | also measured
1 | Not Active | 270 | – | – | – | – | CC(N)(C(=O)O)c1ccc(C(=O)O)cc1 (configuration not stated) | IC50 [3]: 290 µM
2 | Not Active | – | 0.48 | – | – | – | N[C@@]1(C(=O)O)CN[C@@H](C(=O)O)C1 | EC50 [5]: 1.7 µM
3 | Not Active | 68 | – | – | – | – | CC(N)(C(=O)O)C1CC1C(=O)O (configuration not stated) | –
4 | Not Active | – | 950 | Not Active | Not Active | – | Cl.Cl.N[C@]1(C(=O)O)C[C@H](C(=O)O)N(Cc2cccc(O)c2)C1 | –
5 | – | 21 | – | – | – | 22 | N[C@]1(C(=O)O)C[C@H](C(=O)O)N(C(C(=O)O)c2ccccc2)C1 (some centres not stated) | –
6 | Not Active | 23 | – | – | – | – | Cl.Cl.N[C@]1(C(=O)O)C[C@H](C(=O)O)N(Cc2ccccc2C#Cc2ccccc2)C1 | –
7 | – | 93 | – | – | – | 100 | N[C@]1(C(=O)O)C[C@H](C(=O)O)N(Cc2cccc([N+](=O)[O-])c2)C1 | –
8 | – | – | – | Not Active | Not Active | 58 | Cl.Cl.N[C@]1(C(=O)O)C[C@H](C(=O)O)N(Cc2ccc(C(=O)O)cc2)C1 | EC50 [9]: 4.7 µM
9 | – | 27 | 6.1 | – | – | – | N[C@]1(C(=O)O)C[C@H](C(=O)O)N(Cc2ccccc2O)C1 | EC50 [10]: 88 µM
10 | Not Active | – | – | Not Active | Not Active | – | Cl.Cl.Cl.Nc1ccc(CN2C[C@@](N)(C(=O)O)C[C@@H]2C(=O)O)cc1 | EC50 [9]: 2.3 µM
11 | Not Active | – | 35 | Not Active | Not Active | – | Cl.Cl.Cl.Nc1ccccc1CN1C[C@@](N)(C(=O)O)C[C@@H]1C(=O)O | –
12 | – | 190 | – | – | – | 320 | COc1ccc(CN2C[C@@](N)(C(=O)O)C[C@@H]2C(=O)O)cc1 | –
13 | – | – | 24 | – | – | 74 | N[C@]1(C(=O)O)C[C@H](C(=O)O)N(Cc2ccc(O)cc2)C1 | EC50 [11]: 7.5 µM
14 | Not Active | – | 37 | – | – | – | Cl.Cl.Cl.N[C@]1(C(=O)O)C[C@H](C(=O)O)N(Cc2ccccn2)C1 | EC50 [5]: 37 µM
15 | – | – | – | Not Active | Not Active | 210 | Cl.Cl.N[C@]1(C(=O)O)C[C@H](C(=O)O)N(Cc2cc([N+](=O)[O-])cc([N+](=O)[O-])c2)C1 | IC50 [12]: Not Active; EC50 [13]: Not Active
16 | Not Active | – | – | Not Active | Not Active | – | Cl.Cl.N[C@]1(C(=O)O)C[C@H](C(=O)O)N(CC(=O)O)C1 | EC50 [9]: 0.61 µM
17 | – | – | 4 | – | – | 110 | N[C@]1(C(=O)O)C[C@H](C(=O)O)N(Cc2ccccc2[N+](=O)[O-])C1 | EC50 [5]: 6.8 µM
18 | Not Active | – | 33 | Not Active | Not Active | – | Cl.Cl.N[C@]1(C(=O)O)C[C@H](C(=O)O)N(Cc2ccccc2C(=O)O)C1 | –
19 | Not Active | – | 160 | Not Active | Not Active | – | Cl.Cl.N[C@]1(C(=O)O)C[C@H](C(=O)O)N(Cc2ccc([N+](=O)[O-])cc2)C1 | –
20 | – | – | – | – | – | 310 | N[C@]1(C(=O)O)C[C@H](C(=O)O)N(Cc2ccccc2Br)C1 | –
21 | – | – | – | Not Active | Not Active | 57 | Cl.Cl.N[C@]1(C(=O)O)C[C@H](C(=O)O)N(Cc2cccc(C(=O)O)c2)C1 | IC50 [12]: Not Active; EC50 [13]: Not Active
